Experiments:
[1] = Cytotoxicity against human MNK45 cells after 48 hrs by MTT assay; type: functional, cell-based; details: MNK45, 48 h
In short: (§1)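 Cells kept in DMEM with 10% FBS, penicillin and streptomycin at 37 °C, 5% CO2. Seeded at 2 × 10^4 cells/well, allowed to adhere for 24 h, then exposed for 48 h to graded compound concentrations […], with 5-fluorouracil as positive control. MTT (5 mg/mL stock) added for 4 h at 37 °C, formazan dissolved in DMSO, read at 570 nm. IC50 is the mean of three independent experiments run in duplicate.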

HeLa = test: Cytotoxicity against human HeLa cells after 48 hrs by MTT assay; type: functional, cell-based; in short: as §1

COC(=O)C1=CO[C@@H](O[C@@H]2O[C@H](CO)[C@@H](O)[C@H](O)[C@H]2O)[C@@H]2[C@H](C)O[C@@H](OC)C[C@H]12
IC50 [1]: > 50 µM | IC50 (HeLa): > 50 µM

C[C@@H]1[C@H]2OC[C@@H]3[C@@H]1C[C@H](O)[C@@]3(C)O2
IC50 [1]: > 50 µM | IC50 (HeLa): > 50 µM

C[C@H]1[C@H]2OC[C@@H]3[C@@H]1C[C@H](O)[C@@]3(C)O2
IC50 [1]: > 50 µM | IC50 (HeLa): > 50 µM

COC(=O)C1=CO[C@@H](O[C@@H]2O[C@H](CO)[C@@H](O)[C@H](O)[C@H]2O)[C@@H]2[C@H](C)O[C@H](OC)C[C@H]12
IC50 [1]: > 50 µM | IC50 (HeLa): > 50 µM

COC(=O)C1=CO[C@@H](O[C@@H]2O[C@H](CO)[C@@H](O)[C@H](O)[C@H]2O)[C@@H]2[C@H](C)O[C@H](O)C[C@H]12
IC50 [1]: > 50 µM | IC50 (HeLa): > 50 µM

O=c1[nH]cc(F)c(=O)[nH]1 [FLUOROURACIL]
IC50 [1]: 12 µM | IC50 (HeLa): 9.5 µM

C[C@@H]1C(=O)OC[C@H]2[C@@H]1C[C@H](O)[C@@]2(C)O [ISOPATRISCABROL]
IC50 [1]: > 50 µM | IC50 (HeLa): 24.5 µM

C=C1COC(=O)[C@H]2[C@@H]1C[C@H](O)[C@@]2(C)O [JATAMANIN A]
IC50 [1]: > 50 µM | IC50 (HeLa): > 50 µM

COC(=O)C1=CO[C@@H](O[C@@H]2O[C@H](CO)[C@@H](O)[C@H](O)[C@H]2O)[C@@H]2[C@H](C)O[C@@H](O)C[C@H]12 [MORRONISIDE]
IC50 [1]: > 50 µM | IC50 (HeLa): > 50 µM

C=C(CO)[C@H]1C[C@H](OC(=O)CC(C)C)[C@@](C)(O)[C@H]1CO[C@@H]1O[C@H](CO)[C@@H](O)[C@H](O)[C@H]1O [PATRINIOSIDE]
IC50 [1]: 23.8 µM | IC50 (HeLa): > 50 µM

C[C@@H]1C[C@@H]2OC=C(C=O)[C@@H]2[C@@H]1CO[C@@H]1O[C@H](CO)[C@@H](O)[C@H](O)[C@H]1O [PATRIRIDOSIDE D]
IC50 [1]: 15.6 µM | IC50 (HeLa): > 50 µM

C[C@H]1C(=O)OC[C@H]2[C@@H]1CC[C@@]2(C)O[C@@H]1O[C@H](CO)[C@@H](O)[C@H](O)[C@H]1O [PATRIRIDOSIDE E]
IC50 [1]: > 50 µM | IC50 (HeLa): > 50 µM

C[C@H]1[C@H]2C[C@H](O)[C@@](C)(O[C@@H]3O[C@H](CO)[C@@H](O)[C@H](O)[C@H]3O)[C@H]2CO[C@@H]1O [PATRIRIDOSIDE F]
IC50 [1]: > 50 µM | IC50 (HeLa): > 50 µM

C=C1CO[C@]2(CO[C@@H]3O[C@H](CO)[C@@H](O)[C@H](O)[C@H]3O)C(C)=CC[C@H]12 [PATRIRIDOSIDE G]
IC50 [1]: 8.7 µM | IC50 (HeLa): > 50 µM

C=C1CO[C@]2(CO[C@@H]3O[C@H](CO[C@@H]4OC[C@](O)(CO)[C@H]4O)[C@@H](O)[C@H](O)[C@H]3O)C(C)=CC[C@H]12 [PATRIRIDOSIDE H]
IC50 [1]: 9.4 µM | IC50 (HeLa): > 50 µM

CC1=CC[C@@H]2[C@H](C)CO[C@]12CO[C@@H]1O[C@H](CO[C@@H]2OC[C@](O)(CO)[C@H]2O)[C@@H](O)[C@H](O)[C@H]1O [PATRIRIDOSIDE I]
IC50 [1]: 30.9 µM | IC50 (HeLa): > 50 µM

C[C@H]1C(=O)OC[C@H]2[C@@H]1C[C@H](O)[C@@]2(C)O [PATRISCABROL]
IC50 [1]: > 50 µM | IC50 (HeLa): > 50 µM

C[C@H]1C(=O)OC[C@H]2[C@@H]1C[C@H](O[C@@H]1O[C@H](CO)[C@@H](O)[C@H](O)[C@H]1O)[C@@]2(C)O [PATRISCABROSIDE I]
IC50 [1]: > 50 µM | IC50 (HeLa): > 50 µM

C[C@H]1C(=O)OC[C@H]2[C@@H]1CC[C@@]2(C)O [SCABROL A]
IC50 [1]: > 50 µM | IC50 (HeLa): > 50 µM

C=C[C@H]1[C@H](O[C@@H]2O[C@H](CO)[C@@H](O)[C@H](O)[C@H]2O)OC=C2C(=O)OCC[C@H]21 [SWEROSIDE]
IC50 [1]: 11.2 µM | IC50 (HeLa): > 50 µM

From ChEMBL document CHEMBL2150941, “Cytotoxic iridoids from the roots of Patrinia scabra” (J Nat Prod, 2012)
